Hits are enriched below; roughly 4.5% of the tested compounds scored in any of these assays.
CHO parental Ca = ATP-evoked calcium signal inhibitors, parental CHO, primary screen, counter-screen for OX1R antagonist project, cell-based, fluorescence, Fluo-8 calcium dye; inhibition, % at 5.6 µM; actives 0.63% (n = 330,000); parental CHO-K1, ATP-induced calcium, Fluo-8 fluorescence;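 active means inhibition above that plate's mean sample inhibition plus 3 SD, cut at about 26% in these data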;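 further: 0% = ATP-challenged DMSO wells and 100% = DMSO wells without ATP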
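test system = CHO parental line | reagent = ATP stimulus | measured by = intracellular calcium via Fluo-8 no-wash fluorescent dye | control set = ATP and no-ATP DMSO wells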
TAAR1 antagonist = human TAAR1 antagonists, primary screen, Fluo-8 calcium fluorescence, CHO RD-HGA16 cells; actives 1.5% (n = 360,000); Trace amine-associated receptor 1 (Homo sapiens), Q96RJ0; antagonist; inhibition, % at 3 µM;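 active means inhibition above a per-plate cutoff, the mean inhibition of test compounds on that plate plus 3 SD, cut at about 49% in these data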;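 further: 0% = DMSO plus EC80 beta-PEA response and 100% = DMSO alone without agonist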
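System: CHO RD-HGA16 cells bearing hTAAR1. Reagent: EC80 β-phenethylamine stimulus. Schedule: seeding 17-24 h prior, 75-min 37 °C, 30-min RT dye loading. Signal: Fluo-8 intracellular calcium dye fluorescence, real-time kinetic reads. Read-out: % inhibition from peak post-agonist over basal fluorescence ratio. Benchmarks: vehicle wells and EC80 agonist wells. Replicates: n of 1.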
OX1R antag-1 = antagonists of human orexin 1 receptor (OX1R) | Orexin/Hypocretin receptor type 1 (Homo sapiens), O43613 | OX1R-expressing cells, FRET antagonist read-out | inhibition, % at 6.6 µM | actives 1.8% (n = 330,000) | AID 485270, 2010; in the data active means inhibition mostly above about 38%, no sharp cut-off; inactive means mostly below about 40%;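 further: 0% = agonist challenge alone and 100% = reference antagonist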
Target sequence (O43613 whole entry, looked up): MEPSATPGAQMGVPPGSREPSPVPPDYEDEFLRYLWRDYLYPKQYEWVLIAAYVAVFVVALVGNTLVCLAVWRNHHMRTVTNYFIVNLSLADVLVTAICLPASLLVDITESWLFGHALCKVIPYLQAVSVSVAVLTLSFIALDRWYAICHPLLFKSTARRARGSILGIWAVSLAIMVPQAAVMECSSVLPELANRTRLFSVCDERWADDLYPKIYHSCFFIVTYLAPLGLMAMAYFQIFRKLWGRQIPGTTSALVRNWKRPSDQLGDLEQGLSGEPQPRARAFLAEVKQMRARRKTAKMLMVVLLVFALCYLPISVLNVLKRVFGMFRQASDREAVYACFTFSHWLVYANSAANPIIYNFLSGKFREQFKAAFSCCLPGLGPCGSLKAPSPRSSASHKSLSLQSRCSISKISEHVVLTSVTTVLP
TAAR1 ag = human TAAR1 agonists, primary screen, Fluo-8 calcium fluorescence, CHO RD-HGA16 cells; AID 624467, 2012; Trace amine-associated receptor 1 (Homo sapiens), Q96RJ0; vehicle wells 0%, saturating PEA agonist 100%; actives 0.99% (n = 360,000); activation, % at 3 µM;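 active means activation above the mean activation of all test compounds in the run plus 3 SD, cut at about 38% in these data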
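test system = CHO RD-HGA16 cells carrying human TAAR1 plus Gα16 | schedule = 17-24 h seeding, 75 min 37 °C dye, 30 min RT | compound dosing = 3 µM single concentration | control set = DMSO and PEA EC100 | replicates = n 1 | signal = Fluo-8 fluorescence, 5 s baseline then 140 s kinetic read | measure = percent activation vs PEA EC100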
OX1R antag-2 = OX1R (HCRTR1) antagonists, primary screen, fluorescence, CHO/OX1R cells, Fluo-8 calcium, orexin A. AID 434989, 2010. inhibition, % at 5 µM. Orexin/Hypocretin receptor type 1 (Homo sapiens), O43613. Fluo-8 calcium fluorescence. actives 0.43% (n = 330,000);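 active means inhibition above its plate's threshold, mean inhibition of all tested compounds on the plate plus 3 SD, cut at about 37% in these data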;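 further: 0% = orexin A challenge wells and 100% = SB-334867-A antagonist wells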
GPR7 antagonist = GPR7 receptor antagonists, primary screen, cell-based, fluorescence, single concentration; Neuropeptides B/W receptor type 1 (Homo sapiens), P48145; GPR7-expressing cells, fluorescence antagonist assay; AID 1861, 2009; actives 1.1% (n = 290,000); inhibition, % at 4.4 µM; in the data active means inhibition above about 16%, passing the limit was not always enough;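 further: cells stimulated with the agonist NPW; 0% = agonist with vehicle and 100% = vehicle without agonist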
Target sequence (P48145 whole entry, looked up): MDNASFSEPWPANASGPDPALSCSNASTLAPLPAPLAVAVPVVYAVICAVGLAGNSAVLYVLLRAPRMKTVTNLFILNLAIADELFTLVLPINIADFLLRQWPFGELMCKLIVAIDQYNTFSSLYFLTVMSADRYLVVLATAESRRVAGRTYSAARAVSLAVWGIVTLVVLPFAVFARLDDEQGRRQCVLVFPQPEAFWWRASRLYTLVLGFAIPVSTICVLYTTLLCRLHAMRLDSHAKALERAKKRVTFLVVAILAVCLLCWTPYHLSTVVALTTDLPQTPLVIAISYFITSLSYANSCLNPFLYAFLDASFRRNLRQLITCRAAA
TAAR1 ag conf = human TAAR1 agonists, retest of hits, confirmation, Fluo-8 calcium fluorescence, CHO RD-HGA16 cells; shares compounds with TAAR1 ag; scaled: DMSO 0%, maximal phenethylamine 100%; activation, % at 3 µM; actives 82% (n = 2,400); AID 651783, 2012;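 active means activation above a cutoff set at the run's mean compound activation plus 3 SD, cut at about 39% in these data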
Ga16 ag counter = nonselective calcium mobilization agonists, CHO-Ga16 cells, counter-screen for hTAAR1 agonist project, cell-based, fluorescence, CHO-Ga16 parental line; shares compounds with TAAR1 ag; Fluo-8 calcium fluorescence; normalized to maximal ATP response, DMSO zero; activation, % at 3 µM; actives 50% (n = 2,400); AID 651787, 2012;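 active means activation above the run cutoff, the mean activation over all tested wells plus 3 SD, cut at about 12% in these data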;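 further: 0% = DMSO wells and 100% = maximal ATP response on the peak over basal ratio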
TAAR1 desens = TAAR1 desensitization by agonist hits, confirmation, counter-screen for TAAR1 agonist project, cell-based, fluorescence, tachyphylaxis; inhibition, % at 3 µM; CHO RD-HGA16 hTAAR1, Fluo-8 calcium, beta-PEA response inhibition; actives 46% (n = 2,400); shares compounds with TAAR1 ag;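 active means inhibition above the run cutoff, the mean inhibition of all test compounds plus 3 SD, cut at about 49% in these data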;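 further: beta-PEA stimulus applied at its EC80; loss of beta-PEA calcium signal after compound pretreatment read as receptor desensitization; 0% = DMSO with beta-PEA at EC80 and 100% = DMSO alone without agonist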
Ga16 antag count = inhibition of ATP-evoked calcium response in CHO-Ga16 cells, counter-screen for TAAR1 agonist project, cell-based, fluorescence; shares compounds with TAAR1 ag; CHO-Ga16 ATP-induced calcium, Fluo-8 fluorescence; inhibition, % at 3 µM; actives 39% (n = 2,400); AID 651952, 2012;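 active means inhibition above the plate's mean compound inhibition plus 3 SD, computed per plate, cut at about 22% in these data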;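 further: 0% = EC80 ATP with DMSO and 100% = DMSO wells without ATP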
The depositor's hits bear a star; / = no result shown.

SMILES	CHO parental Ca	TAAR1 antagonist	OX1R antag-1	TAAR1 ag	OX1R antag-2	GPR7 antagonist	TAAR1 ag conf	Ga16 ag counter	TAAR1 desens	Ga16 antag count
Cn1cccc1CNCCc1ccc(F)cc1	-10.9	32.0	10.6	48.8*	-24.3	-3.1	82.4*	9.2	54.2*	6.5
CC1([N+](=O)[O-])COP(=O)(Nc2cccc(Br)c2)OC1 (stereo not given)	/	1.6	/	5.4	/	/	/	/	/	/
CN1C[C@H](CO)C[C@@H]2c3cccc4[nH]cc(c34)C[C@H]21	-6.1	1.0	1.6	41.5*	-10.8	-13.1	57.4*	0.1	19.8	-3.8
CN1/C(=C\C=C2C(=O)NC(=O)NC2=O)C(C)(C)c2ccccc21	41.2*	33.9	112.3*	85.8*	35.4	6.0	21.2	26.6*	21.9	25.3*
CN1CC(C(=O)c2ccccc2)C(c2ccccc2)C1 (stereo not given)	-12.2	-30.7	13.0	55.5*	-32.7	-4.7	76.5*	2.9	27.9	6.7
O=C(NCCN1CCC2(CC1)C(=O)NCN2c1ccccc1)c1ccc(Cl)cc1	/	105.4*	/	107.6*	/	/	92.2*	71.6*	106.4*	99.7*
COc1ccc(C(=O)C2CN(C)CC2c2ccc(Cl)cc2)cc1 (stereo not given)	-20.7	-7.4	12.0	12.0	-26.3	3.6	/	/	/	/
Cc1ccc2c(c1)N(C(C)C(=O)N1CCC3(CC1)OCCO3)C(=O)CO2 (stereo not given)	-2.2	-18.1	10.6	18.5	-10.4	-10.6	/	/	/	/
CCCCn1nnnc1C(c1ccccc1)N1CCC2(CC1)C(=O)NCN2c1ccccc1 (stereo not given)	/	8.9	/	0.6	/	/	/	/	/	/
O=C(NCCN1CCC2(CC1)C(=O)NCN2c1ccccc1)c1ccc2ccccc2c1	/	105.4*	/	111.8*	/	/	91.2*	66.5*	106.6*	100.5*
Cc1c(C=C2C(=O)NC(=O)NC2=O)c(=O)n(-c2ccccc2)n1C	-4.9	2.2	12.6	2.9	-3.7	-10.5	/	/	/	/
O=C1NC(=O)N(c2ccc(Cl)cc2)C(=O)/C1=C\c1ccc(Sc2nc3ccccc3[nH]2)o1	19.3	34.0	16.7	60.5*	4.1	-2.9	5.8	7.5	16.9	19.8
CCCC1(CC(C)CC)C(=O)NC(=O)NC1=O (stereo not given)	/	4.1	/	51.3*	/	/	78.3*	-0.4	25.2	9.9
CCOC(=O)C1(CCOc2ccccc2)CCN(C2Cc3ccccc3C2)CC1	-21.6	-3.9	9.6	5.5	-34.9	-5.4	/	/	/	/
O=C1NC(=O)C(=Cc2ccc(-c3ccc(F)cc3O)o2)C(=O)N1	-0.8	85.1*	24.9	104.7*	-12.7	11.2	108.8*	60.8*	87.6*	68.1*
COc1cccc(CNCCc2cccc(F)c2)c1OC	-14.9	-9.5	4.1	65.6*	-36.2	-4.1	76.7*	0.5	44.3	9.4
Cc1cccc(-c2nc3ccc(C(=O)N4CCC5(CC4)OCCO5)cc3nc2-c2cccc(C)c2)c1	-21.7	18.2	12.8	-0.1	-20.2	-20.3	/	/	/	/
Cc1ccc(CNCCc2ccc(F)cc2)s1	-14.8	-16.9	-8.1	28.9	-17.7	-11.9	/	/	/	/
Fc1ccccc1CCNCc1cccc2ccccc12	-24.4	15.5	6.2	8.1	-27.5	8.6	/	/	/	/
CNC(C)Cc1ccccc1 (stereo not given)	-10.9	65.5*	1.9	63.2*	-3.6	/	93.8*	18.5*	82.8*	9.1
C/C=C1\NC(=O)[C@@H](NC(=O)[C@H](CCc2ccc(O)cc2)NC(=O)[C@H](C)NC(=O)[C@H](O)CO)[C@@H](C)OC(=O)[C@H](C(C)C)NC(=O)[C@H](Cc2ccc(O)cc2)N(C)C(=O)[C@H](Cc2ccccc2)N2C(=O)C(CC[C@H]2O)NC1=O (stereo not given in full)	-3.2	5.1	-6.5	1.7	2.3	/	/	/	/	/
CCN(CC(=O)Nc1ccc(NC(C)=O)cc1)C(=O)CSC(c1ccccc1)c1ccccc1	-31.2	-2.2	1.0	-2.2	-3.9	/	/	/	/	/
c1ccc2c(NC3=NCCS3)cccc2c1	-31.5	-0.9	26.9	42.6*	-39.7	-4.6	82.1*	14.9*	46.7	5.3
CC(=O)N1CC(=O)Nc2ccc(Br)cc2C1c1ccc(F)cc1 (stereo not given)	-20.7	4.6	5.7	1.7	-24.7	14.8	/	/	/	/
O=C(NC1CCCCC1)N1Cc2cc(-c3cccc(F)c3)ccc2-n2nncc2C1	/	-7.5	/	-2.4	/	/	/	/	/	/
SMILES	CHO parental Ca	TAAR1 antagonist	OX1R antag-1	TAAR1 ag	OX1R antag-2	GPR7 antagonist	TAAR1 ag conf	Ga16 ag counter	TAAR1 desens	Ga16 antag count
Cc1ccc2c(C)cccc2c1	/	-17.0	/	4.5	/	/	/	/	/	/
CC(Cc1ccccc1)/[N+]([O-])=C\c1ccc(C(F)(F)F)cc1 (stereo not given)	-3.8	-10.9	28.9	11.0	-13.8	/	/	/	/	/
Cc1ccc(N2C(=O)NC(=O)/C(=C\C=C\c3ccco3)C2=O)cc1	-7.7	39.3	10.2	32.8	-4.6	-5.9	/	/	/	/
Cc1cccn2c(=O)c3c(nc12)N1CCCCCC1C1(C3)C(=O)N(C)C(=O)N(C)C1=O (stereo not given)	-21.4	-20.7	1.9	-2.5	-27.6	-6.6	/	/	/	/
Fc1ccc(CCNCc2ccccc2Cl)cc1	-15.5	-18.2	7.5	63.6*	-13.7	-8.8	62.3*	7.5	24.1	6.4
COc1ccccc1CCNCc1ccc(OC)c(OC)c1OC	-24.6	54.8*	0.5	61.7*	-20.6	0.7	85.3*	3.2	73.9*	-0.3
O=C(NCCN1CCC2(CC1)C(=O)NCN2c1ccccc1)c1ccc(F)cc1	/	99.8*	/	97.7*	/	/	63.3*	49.6*	95.4*	79.1*
